≈ marks a conversion by molar mass, not a printed value. Starred links: 1 amine or outer side, 2 acyl side, 3 side chain; linkers in the order of their positions; H or OH if unused. Positions of bridges follow the written chain, without caps; N, C: chain ends. Non-standard residues stand in square brackets, D forms with d. Residues, ends and D or L forms follow the SMILES beside them. Chains are numbered I, II in the order given. Actinocin(1to9) = Cc1c2oc3c(C)ccc(C(=O)[*:2])c3nc-2c(C(=O)[*:1])c(N)c1=O; NMeV = CN[C@H](C(=O)O)C(C)C; Sar = CNCC(=O)O
Assays:
KB = test: Cytotoxicity against human KB cells after 72 hrs by methylene blue assay; format: functional, cell-based
Procedure, shortened: (§1)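 Cells grown in RPMI-1640 at 37 °C under 5% CO2, seeded at 2880 cells/well and left 3 h before adding samples. Samples prepared at 1, 10, 40 and 100 μg/mL, then 3 days at 37 °C. Cells fixed in 10% formal saline, stained with 1% methylene blue in 0.01 M borate buffer, washed, and dye eluted with ethanol/0.1 M HCl (1:1). A650 read. IC50 is 50% absorbance reduction vs untreated cells.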

[1] = Cytotoxicity against human HepA cells after 72 hrs by methylene blue assay; format: functional, cell-based; procedure, shortened: as §1

Compound	IC50 (KB) [µg/mL]	IC50 [1] [µg/mL]
CC(=O)O[C@H]1C(=O)[C@@]2(C)[C@H]([C@H](OC(=O)c3ccccc3)[C@]3(O)C[C@H](OC(=O)[C@H](O)[C@@H](NC(=O)c4ccccc4)c4ccccc4)C(C)=C1C3(C)C)[C@]1(OC(C)=O)CO[C@@H]1C[C@@H]2O [PACLITAXEL]	< 0.1	< 0.1
CC(=O)OC[C@H]1[C@H]2[C@H](O)[C@]3(C(C)(C)O)C[C@H](OC(C)=O)C(C)=C3[C@@H](O)[C@H](OC(C)=O)[C@]2(C)[C@@H](OC(C)=O)C[C@@H]1OC(C)=O [TAXUMAIRO U]	10.3 (≈ 16.8 µM)	0.3 (≈ 0.49 µM)
CC(=O)OC[C@H]1[C@H]2[C@H](O)[C@]3(C(C)(C)O)C[C@H](OC(C)=O)C(C)=C3[C@@H](OC(C)=O)[C@H](OC(C)=O)[C@]2(C)[C@@H](OC(C)=O)C[C@@H]1OC(C)=O	> 20	2.7 (≈ 4.12 µM)
CC(=O)OC[C@H]1[C@H]2[C@H](O)[C@]3(C(C)(C)O)C[C@H](O)C(C)=C3[C@@H](O)[C@H](OC(C)=O)[C@]2(C)[C@@H](OC(C)=O)C[C@@H]1OC(C)=O [TAXUMAIROL V]	3.9 (≈ 6.83 µM)	1.6 (≈ 2.8 µM)
CC(=O)O[C@@H]1C2=C(C)[C@@H](OC(=O)c3ccccc3)C[C@@]2(C(C)(C)O)[C@@H](O)[C@@H]2[C@]3(OC(C)=O)CO[C@@H]3C[C@H](OC(C)=O)[C@@]2(C)[C@H]1OC(=O)c1ccccc1	> 20	> 20
Cc1c2oc3c(C)ccc(C(=O)N[C@@H]4C(=O)N[C@H](C(C)C)C(=O)N5CCC[C@H]5C(=O)N(C)CC(=O)N(C)[C@@H](C(C)C)C(=O)O[C@@H]4C)c3nc-2c(C(=O)N[C@@H]2C(=O)N[C@H](C(C)C)C(=O)N3CCC[C@H]3C(=O)N(C)CC(=O)N(C)[C@@H](C(C)C)C(=O)O[C@@H]2C)c(N)c1=O [DACTINOMYCIN] (I: T[dV]P[Sar][NMeV] / II: T[dV]P[Sar][NMeV]; ester I:1-I:C, II:1-II:C; linker I:N-II:N via Actinocin(1to9))		0.01 (≈ 0.00797 µM)
CC(=O)O[C@@H]1C2=C(C)[C@@H](O)C[C@@]2(C(C)(C)O)[C@@H](OC(C)=O)[C@@H]2[C@]3(OC(C)=O)CO[C@@H]3C[C@H](OC(C)=O)[C@@]2(C)[C@H]1O [TAXUMAIROL W]	> 20	7 (≈ 12.3 µM)
CO[C@@]12[C@H](COC(N)=O)C3=C(C(=O)C(C)=C(N)C3=O)N1C[C@@H]1N[C@@H]12 [MITOMYCIN]		0.01 (≈ 0.0299 µM)
